High-throughput results from PubChem.
Rows were chosen to be rich in hits. Some 2.1% of all compounds tested hit in one or more screens of this group.
CDK5 inh: inhibitors of human CDK5/p35 kinase, primary screen, biochemical, single concentration | Recombinant CDK5/p35, ADP-Glo luminescence, 60 min | 330,000 compounds, 0.01% hits | inhibition, % at 10 µM | Cyclin-dependent kinase 5 (Homo sapiens) + Cyclin-dependent kinase 5 activator 1 (Homo …;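 active = highest replicate inhibition of at least 50% and at least 75% of replicates reaching 50%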
SR-BI DiI-HDL act: activators of SR-BI mediated DiI-HDL uptake, primary screen, ldlA[mSR-BI] CHO cells, DiI fluorescence | 3 h; 100 = double the neutral-control signal | activation, % at 12.5 µM | 320,000 compounds, 0.096% hits | AID 504775, 2011;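 active = mean replicate activation of at least 60% and every replicate at or above 60%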
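System: CHO ldlA[mSR-BI] cells / Medium: HEPES-buffered (25 mM, pH 7.4) F12 plus 0.5% BSA / Probe or stimulus: labelled HDL, 10 µg/mL / Doses: single compound concentration, delivered by pin transfer / Schedule: 3 h, 37 °C / Measured by: DiI fluorescence, bottom read / Measure: cell-associated DiI fluorescence as measure of HDL uptake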
PKA-R1A act: activators of PKA-R1A holoenzyme, primary screen, biochemical, fluorescence polarization, Cy5-IP20, bovine R1A, mouse PKAc; cAMP-dependent protein kinase type I-alpha regulatory subunit (Bos taurus) + …; PKA-R1A dissociation; scaled: DMSO 0%, 113 µM cGMP 100%; activation, % at 11.4 µM; 340,000 compounds, 0.083% hits; AID 504707, 2011;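 active = percent activation above the mean of all tested compounds plus 3 SD, cut at about 19% in these data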;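 also: higher means more PKAc released from R1A so a rise in polarization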
dFosB act-1: activators of delta FosB homodimer, primary screen, biochemical, fluorescence polarization, TAMRA-CDK5 oligo, single point | Protein FosB (Mus musculus), P13346 | purified delta FosB; percent of positive-control signal above neutral wells | activation, % at 25 µM | 340,000 compounds, 0.99% hits;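 active = mean activation above about 17%, with every replicate also reaching it, limit read from the data, passing the limit was not always enough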
SR-BI DiI inh: inhibitors of SR-BI mediated HDL lipid uptake, primary screen, ldlA[mSR-BI] cells, fluorescence, single point; 320,000 compounds, 0.96% hits; AID 488896, 2010; ldlA[mSR-BI] CHO cells, DiI-HDL uptake fluorescence, 3 h; Scavenger receptor class B member 1 (Mus musculus), Q61009; inhibition, % at 12.5 µM;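 active = mean replicate inhibition of at least 70% and a set share of replicates each scoring 70 or more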
PKA-R2B act: activators of PKA-R2B holoenzyme, primary screen, biochemical, fluorescence polarization, Cy5-IP20, human; PKA-R2B holoenzyme dissociation; R2B truncated from residue 108, S112A mutant; 0% DMSO only, 100% 113 µM cGMP; 340,000 compounds, 0.079% hits; cAMP-dependent protein kinase catalytic subunit beta (Homo sapiens) + cAMP-dependent …; activation, % at 11.4 µM; AID 504700, 2011;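 active = activation above a cutoff set at the mean over all compounds plus 3 SD, cut at about 18% in these data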;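 also: higher means more holoenzyme dissociation and a rise in polarization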
Target sequence (P31323 whole entry, looked up, other chains not shown, the tested form may be a part): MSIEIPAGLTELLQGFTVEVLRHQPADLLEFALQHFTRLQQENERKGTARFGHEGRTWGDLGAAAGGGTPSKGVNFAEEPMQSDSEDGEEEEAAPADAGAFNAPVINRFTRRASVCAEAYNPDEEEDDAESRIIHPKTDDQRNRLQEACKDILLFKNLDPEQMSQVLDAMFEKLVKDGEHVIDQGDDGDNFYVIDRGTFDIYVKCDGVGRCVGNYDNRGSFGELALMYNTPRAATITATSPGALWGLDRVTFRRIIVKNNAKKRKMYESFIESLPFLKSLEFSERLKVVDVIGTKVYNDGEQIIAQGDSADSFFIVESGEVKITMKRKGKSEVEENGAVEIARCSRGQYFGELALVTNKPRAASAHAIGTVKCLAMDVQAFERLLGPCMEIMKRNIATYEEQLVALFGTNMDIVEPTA
dFosB act-2: activators of mouse delta FosB DNA binding, confirmation, biochemical, fluorescence polarization, TAMRA-CDK5 oligo, cherry-picked samples. AID 588690, 2011. 2,400 tested, under 10 active. activation, % at 24.9 µM. purified delta FosB; normalised: neutral wells 0, positive control 100. shares compounds with dFosB act-1;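 active = highest replicate activation at or above 34% and every replicate reaching that threshold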;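 also: higher polarization means more probe DNA bound by delta FosB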
Of the large screens only hits and unclear results are named; the others gave an inactive call (follow-up assays come after a bar, where shown).

CN(CC(=O)Nc1ccccc1Cl)C(=O)COC(=O)c1ccc(C(F)(F)F)cc1	none
O=C1COc2ccc(C(=O)COc3ccc([N+](=O)[O-])cc3)cc2N1	dFosB act-1 17.9 (no result: SR-BI DiI-HDL act, SR-BI DiI inh) | dFosB act-2 inactive
O=C(Nc1ccc(NC(=O)c2cccc([N+](=O)[O-])c2)cc1)c1cccc([N+](=O)[O-])c1	none
COc1ccccc1NC(=O)C(C)Sc1nc(-c2ccccc2)cn1N (configuration not stated)	none
CN(C)CCCN(C(=O)c1ccc(C(=O)c2ccccc2)cc1)c1nc2ccc(F)cc2s1	dFosB act-1 30 | dFosB act-2 inactive
O=C(NCCOC(=O)c1ccc(S(=O)(=O)N2CCOCC2)cc1)c1cccnc1	none
CN(C)CCCN(C(=O)c1ccc(S(=O)(=O)N(C)C2CCCCC2)cc1)c1nc2ccc(F)cc2s1	none
COc1ccc(C(=O)NN(C)c2nc(-c3ccccc3)nnc2C(F)(F)F)cc1	dFosB act-1 68.1 | dFosB act-2 inactive
COc1ccc(C(=O)Nc2ccc(-c3nnn(CC(=O)N4CCN(C(=O)c5ccco5)CC4)n3)cc2)cc1	dFosB act-1 67.7 | dFosB act-2 inactive
O=S(=O)(c1ccc(NCc2ccccc2)cc1)N1CCOCC1	none
CCN(CC)CCN(C(=O)c1cc2ccccc2cc1OC)c1nc2ccc(OC)cc2s1	none
COc1cccc(CN(C)C(=O)CSCC(=O)Nc2cccc(C)c2)c1OC	none
COc1ccc(-c2cc(-c3cccs3)c(C#N)c(SCC(=O)NCc3ccccc3OC)n2)cc1	dFosB act-1 23 | dFosB act-2 inactive
CCc1ccc(NC(=O)c2c(C(=O)Nc3ccccc3)sc3nc(C)cc(=O)n23)cc1	dFosB act-1 35 | dFosB act-2 inactive
CC(OC(=O)c1cccc(-n2cnnn2)c1)C(=O)Nc1ccc(F)c(F)c1F (configuration not stated)	dFosB act-1 29.6 | dFosB act-2 inactive
CC(=O)Nc1ccc(NC(=O)c2ccc(NS(=O)(=O)c3cc(C(C)(C)C)cc(C)c3C)cc2)cc1	dFosB act-1 53.9 | dFosB act-2 inactive
CCCNC(=O)CN(c1cccc(F)c1)S(C)(=O)=O	none
CCO[C@H]1OC(C(N)=O)=C[C@@H](C(C)(C)C)[C@@H]1CCCO	none
Cc1cc(=O)n2c(C(=O)Nc3ccc(C)c(C)c3)c(C(=O)Nc3ccccc3)sc2n1	dFosB act-1 34 | dFosB act-2 inactive
COc1cc(C(=O)OCCNC(=O)c2ccncc2)cc(OC)c1OC	none
Cc1cccc(NC(=O)CCC(=O)Nc2nnc(C3CCCCC3)s2)c1	dFosB act-1 30.1 | dFosB act-2 inactive
COc1cc2c(cc1NC(=O)CCCN1C(=O)CCC1=O)oc1ccccc12	none
Cc1ccc(C)c(Cn2c3ccccc3c3cnn(CC(=O)NCc4ccccn4)c(=O)c32)c1	dFosB act-1 21 | dFosB act-2 inactive
CCN(CC)S(=O)(=O)c1cc(C(=O)OCC(=O)c2ccc3c(c2)NC(=O)CO3)ccc1F	dFosB act-1 20.3 | dFosB act-2 inactive
CC(C)C[C@@H](CN1CCCC1CN1C(=S)NC[C@@H]1Cc1ccc(O)cc1)N1C[C@H](Cc2ccc(O)cc2)N(CC2CCCCC2)C1=S (some centres not stated)	SR-BI DiI-HDL act 76.1, dFosB act-1 36.5 | dFosB act-2 inactive
COc1ccc(/C=C2\SC(=O)N(CC(=O)NC3C=CS(=O)(=O)C3)C2=O)cc1 (configuration not stated)	dFosB act-1 41 (no result: CDK5 inh) | dFosB act-2 inactive
CC1CCc2sc(NC(=O)c3ccc(N4C(=O)CCC4=O)cc3)c(C(N)=O)c2C1 (configuration not stated)	none
O=C(CN1C(=O)COc2ccc(Cl)cc21)Nc1nccs1	dFosB act-1 20 | dFosB act-2 inactive
O=C(CCCCn1c(=S)[nH]c2ccsc2c1=O)NCc1ccc2c(c1)OCO2	dFosB act-1 125 | dFosB act-2 inactive
CC1CCCC(C)N1C(=O)COC(=O)c1cc(=O)[nH]c2ccccc12 (configuration not stated)	none
COc1cc2c(cc1OC)C(c1ccc(-c3ccc(Cl)cc3Cl)o1)=NCC2	dFosB act-1 34 | dFosB act-2 inactive
CCc1ccc(NC(=O)CSc2nc3ncc(Br)cc3[nH]2)cc1	dFosB act-1 19 | dFosB act-2 inactive
COc1cccc(CSC(C(=O)O)c2ccccc2)c1 (configuration not stated)	none (no result: CDK5 inh, SR-BI DiI-HDL act, dFosB act-1, SR-BI DiI inh)
Cc1ccc(CNC(=O)c2ccc(NC(=O)C3=CSCCO3)cc2)cc1	dFosB act-1 28 | dFosB act-2 inactive
Cc1ccc(C)c(S(=O)(=O)N2CCN(C(=O)[C@H](Cc3ccccc3)NC(=O)c3ccco3)CC2)c1	none
Cc1cc(C)c2nc(N3C(=O)C(O)=C(C(=O)c4ccco4)C3c3ccco3)sc2c1 (configuration not stated)	none
Cc1cc(NC(=O)Cc2cc(F)cc(F)c2)no1	none
CN(CC(=O)Nc1ccccc1Cl)C(=O)COC(=O)c1ccc(-c2ccc(O)cc2)cc1	dFosB act-1 45 | dFosB act-2 inactive
COc1cc2c(cc1NC(=O)C(C)NCc1ccccc1)oc1ccccc12 (configuration not stated)	none
O=C(Nc1ccc(-c2ccc3nncn3n2)cc1)c1ccc(Br)o1	dFosB act-1 54.0 (no result: SR-BI DiI-HDL act, SR-BI DiI inh) | dFosB act-2 inactive
COC(=O)[C@H](CO)N1C(=O)[C@@H]2[C@H](C1=O)C1C=C[C@H]2C1	none
CCCC(c1nnnn1CS(=O)(=O)c1ccc(C)cc1)N1CCN(CC)CC1 (configuration not stated)	none (no result: PKA-R1A act, PKA-R2B act)
C/C(=N\NC(=O)c1nnn(-c2nonc2N)c1C(C)C)c1ccncc1	none
COc1ccc(-c2c(C#N)c(N)nc(Sc3ccc(Cl)cc3)c2C#N)cc1	dFosB act-1 121 | dFosB act-2 inactive
COc1ccc(C(=O)Nc2ccc(C(=O)NCCc3ccc(OC)c(OC)c3)cc2)cc1	dFosB act-1 41.1, SR-BI DiI inh 79.0 | dFosB act-2 inactive
Fc1ccc(N2CCN(C3=Nc4cccc5cccc3c45)CC2)cc1	dFosB act-1 22 | dFosB act-2 inactive
COc1ccc2cc(CN(CC3COCCO3)S(=O)(=O)c3ccc(Cl)cc3)c(=O)[nH]c2c1 (configuration not stated)	SR-BI DiI-HDL act inconclusive, dFosB act-1 39 | dFosB act-2 inactive
Cc1ccnc2nc(C(=O)OCC(=O)Nc3ccc4c(c3)OCCO4)nn12	none
CC1CCc2c(sc3nc(C(C)(C)C)nc(N4CCN(C(=O)CCl)CC4)c23)C1 (configuration not stated)	none
